Experiments:
[1] = species: Canis familiaris; assay: In vitro metabolic stability in dog hepatic microsomes (1 mg protein/mL), expressed as the percent remaining after 30 min of incubation at […].; assay type: functional; details: Canis lupus familiaris, Liver, 37 °C
Method in brief: (§1)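 Test compound at 10 µM incubated 30 min at 37 °C with dog or human hepatic microsomes (1 mg protein/mL). Read-out is percent of parent remaining. More than 2 determinations.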

[2] = species: Homo sapiens; assay: In vitro metabolic stability in human hepatic microsomes (1 mg protein/mL), expressed as the percent remaining after 30 min of incubation at […].; assay type: functional; details: Liver, 37 °C; method in brief: as §1
[3] = tested on: Canis familiaris; assay: Metacholine provocation test was conducted 4 hr after oral administration (1 mg/kg) in anesthetized dogs. The bronchodilatory activity is expressed as shifts; assay type: functional, Canis lupus familiaris
[4] = molecular target: T1, Muscarinic acetylcholine receptor M3 (Homo sapiens, UniProt P20309); assay: Inhibition of [3H]NMS binding to human muscarinic acetylcholine receptor M3 expressed in CHO cells; assay type: cell-based
Method in brief: (§2)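 Competition binding against [3H]-NMS on membranes from CHO cells expressing cloned human m2 or m3 receptors. Affinity is taken from inhibition of specific binding, as the mean of two or more independent assays.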

[5] = molecular target: T2, Muscarinic acetylcholine receptor M2 (Homo sapiens, UniProt P08172); assay: Inhibition of [3H]NMS binding to human muscarinic acetylcholine receptor M2 expressed in CHO cells; assay type: cell-based; method in brief: as §2
T2 sequence (P08172 whole entry): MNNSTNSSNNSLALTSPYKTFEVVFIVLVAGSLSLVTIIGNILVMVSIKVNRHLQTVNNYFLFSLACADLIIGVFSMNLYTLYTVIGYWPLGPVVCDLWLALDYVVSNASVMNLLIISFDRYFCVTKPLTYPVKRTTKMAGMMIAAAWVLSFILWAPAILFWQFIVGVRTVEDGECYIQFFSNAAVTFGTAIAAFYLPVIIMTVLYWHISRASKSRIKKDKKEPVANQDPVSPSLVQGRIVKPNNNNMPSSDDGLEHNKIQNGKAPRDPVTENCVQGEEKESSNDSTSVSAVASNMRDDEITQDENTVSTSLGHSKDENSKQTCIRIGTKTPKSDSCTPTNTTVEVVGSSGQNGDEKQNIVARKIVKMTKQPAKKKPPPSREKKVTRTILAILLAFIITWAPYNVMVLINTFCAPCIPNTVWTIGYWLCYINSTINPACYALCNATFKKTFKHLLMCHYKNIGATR

[6] = molecular target: T1, Muscarinic acetylcholine receptor M3; assay: Ability to inhibit binding of [3H]NMS was determined by receptor binding assay using membranes from chinese hamster ovary (CHO) cells expressing cloned Muscarinic acetylcholine receptor M3; assay type: cell membranes
Method in brief: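 Radioligand displacement of [3H]-NMS specific binding on membranes prepared from CHO cells transfected with cloned human m3 receptor. Affinity was derived from inhibition of specific binding. Each value is the mean of two or more independent assays.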

[7] = species: Homo sapiens; assay: In vitro metabolic stability in human hepatic microsomes (1 mg protein/mL) was reported as the percent remaining after 30 min of incubation […]; assay type: functional; details: Liver; method in brief: as §1

T1 sequence (P20309 whole entry): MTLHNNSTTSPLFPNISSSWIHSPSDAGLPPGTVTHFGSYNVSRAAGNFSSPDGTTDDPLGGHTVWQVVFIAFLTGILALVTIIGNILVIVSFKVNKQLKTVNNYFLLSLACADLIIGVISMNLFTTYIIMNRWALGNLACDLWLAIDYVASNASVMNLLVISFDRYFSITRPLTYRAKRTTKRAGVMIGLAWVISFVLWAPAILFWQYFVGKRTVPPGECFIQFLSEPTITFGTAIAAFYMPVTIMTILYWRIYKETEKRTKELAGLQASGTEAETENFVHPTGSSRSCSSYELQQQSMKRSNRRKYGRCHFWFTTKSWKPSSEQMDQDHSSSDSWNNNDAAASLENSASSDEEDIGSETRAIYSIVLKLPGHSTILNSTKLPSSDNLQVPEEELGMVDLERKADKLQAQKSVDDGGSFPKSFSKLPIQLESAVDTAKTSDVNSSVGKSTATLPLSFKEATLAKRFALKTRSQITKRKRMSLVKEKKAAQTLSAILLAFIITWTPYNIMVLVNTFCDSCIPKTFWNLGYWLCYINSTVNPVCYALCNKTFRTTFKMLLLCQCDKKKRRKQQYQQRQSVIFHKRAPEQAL

SMILES	Metabolic stability [1] [%]	Metabolic stability [2] [%]	Activity [3]	Ki [4] [nM]	Ki [5] [nM]	Ki [6] [nM]	Metabolic stability [7] [%]
COc1cccc(CN2CCC(NC(=O)[C@](O)(c3ccccc3)[C@@H]3CCC(F)(F)C3)CC2)c1	53	46	–	–	–	–	–
Nc1ccc(CN2CCC(NC(=O)[C@](O)(c3ccccc3)[C@@H]3CCC(F)(F)C3)CC2)cc1	89	88	43	7.8	220	–	–
O=C(NC1CCN(Cc2ccccc2)CC1)[C@](O)(c1ccccc1)[C@@H]1CCC(F)(F)C1	45	47	–	3.8	260	–	–
CC(C)=CCCN1CCC(NC(=O)[C@](O)(c2ccccc2)[C@@H]2CCC(F)(F)C2)CC1	70	68	4.2	6.2	2000	–	–
Cc1cccc(CN2CCC(NC(=O)[C@](O)(c3ccccc3)[C@@H]3CCC(F)(F)C3)CC2)n1	24	52	–	–	–	–	–
O=C(NC1CCN(Cc2ccoc2)CC1)C(O)(c1ccccc1)C1CCCC1 (centres undefined)	–	–	–	50	1800	–	–
Nc1cccc(CN2CCC(NC(=O)[C@](O)(c3ccccc3)[C@@H]3CCC(F)(F)C3)CC2)c1	88	90	–	6.9	330	–	–
Cc1ccccc1CN1CCC(NC(=O)C(O)(c2ccccc2)C2CCCC2)CC1 (centres undefined)	–	–	–	220	37000	–	–
O=C(NC1CCN(CC2CCCCC2)CC1)C(O)(c1ccccc1)C1CCCC1 (centres undefined)	–	–	–	17	3300	–	–
O=C(NC1CCN(Cc2ccccc2)CC1)C(O)(c1ccccc1)C1CCCC1 (centres undefined)	–	–	–	–	30	–	–
Cc1cccc(CN2CCC(NC(=O)C(O)(c3ccccc3)C3CCCC3)CC2)n1 (centres undefined)	–	–	–	11	2400	–	–
O=C(NC1CCN(CC2CCCCC2)CC1)[C@](O)(c1ccccc1)[C@@H]1CCC(F)(F)C1	70	86	2.3	18	21000	–	–
Nc1cccc(CN2CCC(NC(=O)[C@](O)(c3ccccc3)[C@@H]3CCC(F)(F)C3)CC2)n1	84	80	>64	2.8	530	–	–
O=C(NC1CCN(CC2CCCC2)CC1)C(O)(c1ccccc1)C1CCCC1 (centres undefined)	–	–	–	270	14000	–	–
Cc1cccc(CN2CCC(NC(=O)[C@](O)(c3ccccc3)[C@@H]3CCC(F)(F)C3)CC2)c1	32	55	25	–	310	2	–
NCc1cccc(CN2CCC(NC(=O)[C@](O)(c3ccccc3)[C@@H]3CCC(F)(F)C3)CC2)c1	77	80	–	21	3400	–	–
O=C(NC1CCN(Cc2ccsc2)CC1)C(O)(c1ccccc1)C1CCCC1 (centres undefined)	–	–	–	3.6	79	–	–
O=C(NC1CCN(CC2CCCCCC2)CC1)C(O)(c1ccccc1)C1CCCC1 (centres undefined)	–	–	–	12	3100	–	–
O=C(NC1CCN(Cc2cccc(F)c2)CC1)[C@](O)(c1ccccc1)[C@@H]1CCC(F)(F)C1	23	–	–	3.1	480	–	52
CC(C)=CCCN1CCC(NC(=O)[C@](O)(c2ccccc2)[C@H]2CC[C@H](F)C2)CC1	60	66	–	19	1300	–	–

SMILES	Metabolic stability [1] [%]	Metabolic stability [2] [%]	Activity [3]	Ki [4] [nM]	Ki [5] [nM]	Ki [6] [nM]	Metabolic stability [7] [%]
O=C(NC1CCN(Cc2cccc(O)c2)CC1)[C@](O)(c1ccccc1)[C@@H]1CCC(F)(F)C1	73	56	–	5.4	37	–	–
O=C(NC1CCN(Cc2ccsc2)CC1)[C@](O)(c1ccccc1)[C@@H]1CCC(F)(F)C1	37	35	–	–	–	–	–
O=C(NC1CCN(CC2CCCCCC2)CC1)[C@](O)(c1ccccc1)[C@@H]1CCC(F)(F)C1	–	–	–	–	17000	28	–
O=C(NC1CCN(Cc2cccc(CO)c2)CC1)[C@](O)(c1ccccc1)[C@@H]1CCC(F)(F)C1	73	34	3.1	–	6900	–	–
COc1cccc(CN2CCC(NC(=O)C(O)(c3ccccc3)C3CCCC3)CC2)c1 (centres undefined)	–	–	–	5.9	270	–	–
Cc1cc(CN2CCC(NC(=O)C(O)(c3ccccc3)C3CCCC3)CC2)cs1 (centres undefined)	–	–	–	3.5	24	–	–
Cc1cccc(CN2CCC(NC(=O)C(O)(c3ccccc3)C3CCCC3)CC2)c1 (centres undefined)	–	–	–	2.3	70	–	–
CC(C)=CCCN1CCC(NC(=O)[C@](O)(c2ccccc2)[C@H]2CC[C@H](O)C2)CC1	75	76	2.9	18	2300	–	–
O=C(NC1CCN(CC2CCCCCCC2)CC1)C(O)(c1ccccc1)C1CCCC1 (centres undefined)	–	–	–	93	9400	–	–
O=C(NC1CCN(Cc2cccnc2)CC1)C(O)(c1ccccc1)C1CCCC1 (centres undefined)	–	–	–	100	4600	–	–
Nc1ccc(CN2CCC(NC(=O)[C@](O)(c3ccccc3)[C@@H]3CCC(F)(F)C3)CC2)cc1F	78	78	–	6.1	310	–	–
Cc1ccc(CN2CCC(NC(=O)C(O)(c3ccccc3)C3CCCC3)CC2)cc1 (centres undefined)	–	–	–	6.4	22	–	–
Nc1ccc(CN2CCC(NC(=O)[C@](O)(c3ccccc3)[C@@H]3CCC(F)(F)C3)CC2)nc1	–	–	–	15	930	–	–
CC(C)=CCCN1CCC(NC(=O)[C@](O)(c2ccccc2)C2CCCC2)CC1	31	54	5.2	–	490	–	–
CC(C)=CCCN1CCC(NC(=O)[C@](O)(c2ccccc2)[C@H]2CC[C@@H](F)C2)CC1	64	75	–	11	2300	–	–
O=C(NC1CCN(Cc2ccncc2)CC1)C(O)(c1ccccc1)C1CCCC1 (centres undefined)	–	–	–	190	6400	–	–
CC(C)=CCCN1CCC(NC(=O)[C@](O)(c2ccccc2)[C@H]2CCC(F)(F)C2)CC1	77	75	–	16	1400	–	–
O=C(NC1CCN(Cc2ccccn2)CC1)[C@](O)(c1ccccc1)[C@@H]1CCC(F)(F)C1	45	60	–	13	2400	–	–
O=C(NC1CCN(Cc2ccccn2)CC1)C(O)(c1ccccc1)C1CCCC1 (centres undefined)	–	–	–	14	320	–	–

Source: ChEMBL document CHEMBL1133569, “A potent, long-acting, orally active (2R)-2-[(1R)-3, 3-difluorocyclopentyl]-2-hydroxy-2-phenylacetamide: novel muscarinic M(3) receptor antagonist with high selectivity for M(3) over M(2) receptors” (J Med Chem, 2000)
